A selection: hits, their analogues and other compounds. The true share with any hit is near 2.7%.
pPAFAH inh: inhibitors of human plasma PAF acetylhydrolase (pPAFAH); Q13093; recombinant pPAFAH, FP-rhodamine probe fluorescence polarization; 330,000 compounds, 1.5% hits; inhibition, % at 3.39 µM;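 active = inhibition above the mean inhibition across the screen plus 3 SD, cut at about 25% in these data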;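 note: inhibitors block binding of the rhodamine activity-based probe so polarization drops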
ARFGAP1 inhibitor: rat ARFGAP1 inhibition | Q62848 | Arfgap1-stimulated ARF1 GTP hydrolysis, GDP FP detection | inhibition, % at 16.5 µM | 360,000 compounds, 0.26% hits;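 active = inhibition above a per-plate limit, mean inhibition of low control wells plus 3 SD, cut at about 25% in these data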
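Material: rat Arfgap1 GAP domain (His6, aa 1-136), purified enzyme. Also added: human ARF1(Δ1-17)-GTP substrate. Compound dosing: 16.5 µM single point, 1.26% DMSO. Timing: enzyme reaction 120 min at 25 °C after 20 min preincubation. Signal: GDP detection by fluorescence polarization. Read-out basis: percent inhibition of GAP-stimulated GDP formation, scaled between DMSO and no-Arfgap1 medians.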
PAFAH1B2 FP inh: inhibitors of human PAFAH1B2; P68402; recombinant PAFAH1B2, FP-rhodamine activity probe, fluorescence polarization; inhibition, % at 3.39 µM; 340,000 compounds, 1.2% hits; AID 492953;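 active = inhibition above the mean of all tested compounds plus 3 SD, cut at about 24% in these data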
PAFAH2 FP inh: PAFAH2 (human) inhibition; AID 492956; inhibition, % at 3.39 µM; Q99487; 340,000 compounds, 0.99% hits; recombinant PAFAH2, FP-rhodamine activity probe, fluorescence polarization;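 active = inhibition above the mean over all tested compounds plus 3 SD, cut at about 30% in these data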;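 note: inhibitors block probe labeling of enzyme so polarization drops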
ASAP1 GAP inh: blocks human ASAP1-stimulated Arf1 GTP hydrolysis. Q9ULH1. GDP FP detection. inhibition, % at 16.5 µM. 360,000 compounds, 0.19% hits. AID 624377; in the data active = inhibition above about 25%
Target sequence (Q9ULH1 325-724 limits assumed): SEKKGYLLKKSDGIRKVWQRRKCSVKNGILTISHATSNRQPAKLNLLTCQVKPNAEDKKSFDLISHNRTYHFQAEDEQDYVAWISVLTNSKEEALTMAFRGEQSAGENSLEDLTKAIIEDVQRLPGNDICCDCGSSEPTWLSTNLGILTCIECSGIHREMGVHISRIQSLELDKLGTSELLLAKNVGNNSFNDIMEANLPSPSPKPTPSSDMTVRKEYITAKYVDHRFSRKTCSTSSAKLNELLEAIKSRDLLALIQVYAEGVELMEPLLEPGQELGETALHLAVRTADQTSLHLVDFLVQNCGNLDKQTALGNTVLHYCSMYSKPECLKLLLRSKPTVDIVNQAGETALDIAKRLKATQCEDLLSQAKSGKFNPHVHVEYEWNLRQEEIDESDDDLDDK
PAFAH1B3 inh: inhibitors of human PAFAH1B3; Q15102; recombinant PAFAH1B3, FP-rhodamine probe, fluorescence polarization; inhibition, % at 3.39 µM; 340,000 compounds, 0.28% hits; AID 492972;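 active = inhibition above the screen-wide average of all tested compounds plus 3 SD, cut at about 25% in these data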
Target sequence (Q15102 whole entry, looked up): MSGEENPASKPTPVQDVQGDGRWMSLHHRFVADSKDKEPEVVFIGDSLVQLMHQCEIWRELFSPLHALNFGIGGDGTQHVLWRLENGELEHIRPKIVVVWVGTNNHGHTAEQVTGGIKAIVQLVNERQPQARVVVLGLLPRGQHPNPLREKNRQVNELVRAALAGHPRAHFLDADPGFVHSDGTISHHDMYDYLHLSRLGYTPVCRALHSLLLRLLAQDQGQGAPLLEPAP
Numbers stand for hits; - = inactive; . = no result given.

SMILES | pPAFAH inh | ARFGAP1 inhibitor | PAFAH1B2 FP inh | PAFAH2 FP inh | ASAP1 GAP inh | PAFAH1B3 inh
Cc1noc(C)c1COc1ccccc1C(=O)NNC(=O)C(C)Oc1ccccc1F (stereo not given) | - | - | - | - | - | -
CCc1cccc(CC)c1NC(=O)COC(=O)CC1c2ccccc2CCN1S(=O)(=O)c1ccc(F)cc1 (stereo not given) | - | - | - | - | - | -
COc1ccc(C(=O)Oc2c(CN3CCOCC3)cc(Cl)c3cccnc23)cc1 | - | - | - | - | - | -
O=S(=O)(NCCc1ccccc1)c1ccc(Br)cc1 | - | - | 27.6 | - | - | -
O=S(=O)(NCCC1=CCCCC1)c1cccc(S(=O)(=O)N2CCOCC2)c1 | 30 | - | - | - | - | -
CNc1ccc(Br)cc(C(=O)/C=C/c2cccc(OC)c2OC)c1=O | - | - | - | - | - | -
Cc1ccc(NS(=O)(=O)c2coc(C(N)=O)c2)cc1F | - | - | - | - | - | -
Cc1cc(C(=O)OCC(=O)Nc2ccc(F)cc2F)c(C)o1 | - | - | - | 45 | - | -
O=C(Cc1cccs1)N=Nc1c(O)[nH]c2ccc(Br)cc12 | - | - | - | - | - | -
O=C(O)c1cccc(-n2c(O)c(C=C3N=c4ccccc4=N3)sc2=S)c1 | 28.8 | - | - | - | - | -
COC(=O)C1=C(C)N(Cc2ccc(Br)cc2)C(=S)NC1c1cccc(OC)c1 (stereo not given) | . | - | . | . | - | .
CN1CCN(C(=O)CSc2nc(-c3cccs3)cc(-c3cccs3)c2C#N)CC1 | 28 | . | - | - | . | -
COc1cc(/C=C/C(=O)OCC(=O)NC(=O)NC(C)(C)C)ccc1O | - | - | - | - | - | -
Cc1ccc(S(=O)(=O)N2CCOCC2)cc1NC(=O)Cn1nc(C)c([N+](=O)[O-])c1C | - | - | - | - | - | -
O=S(=O)(Nc1cc2nc3ccccc3nc2n1Cc1ccccc1)c1ccc(Cl)cc1 | - | - | 47 | 66 | - | 63
O=C(CN1C(=O)C2CC=CCC2C1=O)Nc1nc2ccc(F)cc2s1 (stereo not given) | - | - | - | - | - | -
O=C(O)c1ccc(Cl)c2c1C1C=CCC1C(c1ccccn1)N2 (stereo not given) | 58 | . | . | . | . | .
N#C/C(=C/c1ccc(O)c(O)c1)C(=O)NCc1ccc(Cl)cc1 | 29.9 | - | 53.4 | 35.2 | - | -
COc1ccc(C2CC(=O)C(c3ccccc3OC)=CN2Cc2ccccc2)cc1 (stereo not given) | . | - | . | . | - | .
O=C(O)c1ccccc1NS(=O)(=O)c1ccc(NNC(=S)Nc2ccc(OC(F)F)cc2)c([N+](=O)[O-])c1 | . | - | 60 | 70 | - | 56
O=S(=O)(NCc1ccc(F)cc1)c1ccccc1Br | - | - | 25 | - | - | -
Oc1ccc(N=Cc2ccc(OCc3ccccc3)cc2)cc1 | - | - | - | - | - | 28
COc1cc(/C=N/NC(=O)[C@H](Cc2c[nH]c3ccccc23)NC(=O)OCC(C)C)cc([N+](=O)[O-])c1O | 30 | - | 24 | - | - | -
CCCCCNC(=O)C(c1ccc(OC)cc1)n1c(=O)c(-c2cc3ccccc3[nH]2)nc2ccccc21 (stereo not given) | . | - | . | . | - | .
CC(NC(=O)COC(=O)c1cc(Cl)ccc1O)C1CC2CCC1C2 (stereo not given) | - | - | 26.5 | - | - | -
SMILES | pPAFAH inh | ARFGAP1 inhibitor | PAFAH1B2 FP inh | PAFAH2 FP inh | ASAP1 GAP inh | PAFAH1B3 inh
CC1CCC2(CC1)SCC(=O)N2c1ccccc1 (stereo not given) | - | - | 27 | - | - | -
COc1cccc(C(C)=NNc2ccc([N+](=O)[O-])cc2[N+](=O)[O-])c1OC | . | - | . | . | - | .
N#Cc1c(NC(=O)C2CC=CCC2C(=O)O)sc2c1CCCCCC2 (stereo not given) | - | - | 45 | - | - | -
CN(CC(=O)Nc1ccc(F)cc1)C(=O)COC(=O)c1cc(Br)c(Br)s1 | . | - | 24 | - | - | -
Cc1ccccc1C(=O)N[C@H](C(=O)N1CCC[C@H]1C(=O)NC1CCCC1)C1CCCCC1 | . | - | . | . | - | .
COc1ccc(-c2ccc3c(n2)CCCN3S(=O)(=O)c2cccs2)cc1 | . | - | . | . | - | .
COC(=O)C1=C(C)N(C)C(=NCC2CC2)NC1c1ccccc1 (stereo not given) | . | - | . | . | - | .
COC(=O)c1cc(C(=O)c2cccc(Cl)c2Cl)cn1C | 25 | - | - | - | - | -
COC(=O)c1ccccc1NC(=O)CN1CCC(n2nnc3cc(C(F)(F)F)ccc32)CC1 | - | - | - | - | - | -
O=C(N/N=C/c1c[nH]c2ccccc12)c1ccc(O)c(O)c1 | - | - | 25 | - | - | -
O=C1NN(c2ccc(Cl)c(Cl)c2)C(=O)/C1=C/c1ccc(-c2ccccc2C(=O)O)o1 | . | - | 26 | 30 | - | -
O=C(O)c1cccc(Cn2c(Cl)c(/C=N/Nc3ccccc3)sc2=O)c1 | 27 | . | - | - | . | -
NC(=S)N=Nc1c(O)cc(O)c2[nH]c(=O)ccc12 | . | - | 51 | 51 | - | 62
COc1cccc(-c2nnc(Nc3nc4c(F)cccc4s3)o2)c1 | 29 | - | - | - | - | -
Cc1ccc(C(C)C)c(OCC(=O)Nc2ccc(N3CCOCC3)cc2N2CCOCC2)c1 | . | - | - | - | - | -
CN(C(=O)[C@@H](Cc1ccccc1)NC(=O)[C@H]1O[C@@H](n2ccc(=O)[nH]c2=O)[C@H](O)[C@@H]1O)C1CCCCC1 | . | - | . | . | - | .
CCN(CC)c1ccc(/C=N/NC(=S)NCc2ccco2)cc1 | 29 | - | - | - | - | -
CC1SC2(NC1=O)C1CC3CC(C1)CC2C3 (stereo not given) | - | - | 28 | - | - | -
COc1ccc([C@@H]2CC=C(C(=O)O)[C@H](c3ccc(F)cc3)N2S(=O)(=O)c2ccccc2C)cc1 | - | - | 25 | - | - | -
C[C@]12CCC(=O)C=C1CC[C@@H]1[C@@H]2[C@@H](O)C[C@]2(C=O)[C@@H](C(=O)CO)CC[C@@H]12 | - | - | - | - | - | -
Cc1cc(-c2ccc(N=Nc3c(S(=O)(=O)O)cc4cc(S(=O)(=O)O)cc(N)c4c3O)c(C)c2)ccc1N=Nc1c(S(=O)(=O)O)cc2cc(S(=O)(=O)O)cc(N)c2c1O | 53 | . | . | . | . | .
O=C1NC(=S)SC1=C1CCCC1 | 34 | - | - | - | - | -
Cc1ccc(C(=O)c2c(C)oc3c2C(=O)C(=O)c2ccccc2-3)cc1 | 26 | . | - | - | . | -
CC(C)C[C@H](NC(=O)N1CCOCC1)C(=O)N1CCC[C@H]1C(=O)NCc1ccccc1 | . | - | . | . | - | .
COc1ccc2cc(/C=N/NC(=O)CN(c3ccccc3OC)S(=O)(=O)c3ccccc3)c(Cl)nc2c1 | . | - | . | . | - | .

High-throughput results as filed in PubChem BioAssay.
